Screening results as filed in PubChem BioAssay.
The list is not random: actives were taken first. Their share in the collection is about 5%.
CSC inhib: blocks cancer stem cells | cancer stem cell-like cells viability, luminescence | AID 2717 | 1.1% of 300,000 active | inhibition, % at 7.5 µM; in the data active means inhibition above about 75%; tested in HMLE shEcad cells
Beta apoptosis: beta cell apoptosis inhibition; INS-1E cytokine-induced death, ATP luminescence, 48 h; percent of positive-control rescue, neutral wells zero; protection from apoptosis, % (test concentration not listed); 0.8% of 300,000 active; AID 435005;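 active means Every replicate reaches about 75%, or at least half do and their mean reaches it too, limit read from the data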;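 further: 0% = cytokine-treated negative control wells and 100% = positive control rescue; higher means more ATP so stronger rescue from cytokine killing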
Mdm2-MdmX inh: inhibitors of human Mdm2/MdmX interaction. AID 485346. O15151+Q00987. inhibition, % at 8 µM. 3% of 330,000 active. SaOS-2 split-luciferase Mdm2/MdmX complementation, luminescence;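 active means inhibition of at least 50% at 8 µM in the primary screen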
T cruzi inh: blocks replication of Trypanosoma cruzi | T. cruzi beta-gal in NIH3T3, luminescence, 90 h | inhibition, % (no concentration beside the values) | 1.4% of 300,000 active | AID 1885;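 active means mean inhibition across valid replicates above about 55%, limit read from the data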;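 further: signal also drops with host cell toxicity which is not excluded here; 0% = plate median of DMSO wells and 100% = zero luminescence signal; higher percent means less beta-gal luminescence so fewer parasites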
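assay system = mouse NIH/3T3 fibroblasts infected with β-gal-expressing T. cruzi Tulahuen C4 | input = 5,000 NIH/3T3 host cells per well | buffer or medium = DMEM plus 2% FBS | timing = 3 h host attachment, then at least 90 h co-culture | measured by = GalScreen luminescence, 60 min | evaluation = luminescence reflecting intracellular parasite burden, expressed as percent inhibition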
UPR XBP1 act: activators of adaptive arm of unfolded protein response (XBP1); CHO-XBP1 luciferase reporter, IRE1-XBP1 UPR activation, luminescence; percent of tunicamycin response, DMSO as zero; activation, % at 20 µM; 0.33% of 330,000 active; AID 463104;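 active means versus positive control, 20 µM dose yields 30% or more activation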;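 further: 100% = tunicamycin at 10 µg/mL and 0% = DMSO only wells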
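incubation = overnight seeding at 37 °C, 6 h compound treatment at 37 °C | assay system = CHO-XBP1 cells stably carrying IRE1-XBP1-driven luciferase reporter | input = 1000 cells per well | detection = luciferase luminescence | dosing = single point, 20 µM final compound, 1% DMSO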
CHOP UPR activ: apoptotic UPR (CHOP) activation. CHO-CHOP luciferase reporter, luminescence; percent of tunicamycin response over DMSO baseline. activation, % at 10 µM. 0.34% of 330,000 active. AID 449763;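 active means at 10 µM dose, activation of 40% or more, normalized to positive control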;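 further: 100% = tunicamycin at 10 µg/mL and 0% = DMSO alone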
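Dosing – one dose, 10 µM in 0.5% DMSO · System – CHO-CHOP cells, stable luciferase reporter of PERK-eIF2a-CHOP signalling · Input – 500 cells/well · Control set – tunicamycin 10 µg/mL final as positive, DMSO-only wells as negative · Timing – 6 h compound treatment, 37 °C · Measure – % activation vs tunicamycin · Technique – luminescence read with Steady-Glo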
Numbers without * were called inactive; . = no result given.

SMILES	CSC inhib	Beta apoptosis	Mdm2-MdmX inh	T cruzi inh	UPR XBP1 act	CHOP UPR activ
COc1ccccc1C(=O)NCCC(=O)NC1CCCCCC1	-8.1	-3.1	11.1	.	2.6	0.6
Cc1ccc(N=Nc2c(O)ccc3n[nH]nc23)cc1	7.6	98.5*	.	1.6	.	.
Cc1cc2oc(=O)cc(Cn3ccnc3)c2cc1O	-2.8	0.7	-37.4	-19.4	-1.5	-0.7
Cc1ccc(/C=C\c2nccc3c2[nH]c2ccccc23)cc1	83.2*	4.6	23.7	7.8	-0.8	1.0
O=c1c2ccccc2nc(COc2ccccc2)n1/N=C/c1c[nH]c2ccccc12	15.9	2.6	26.6	22.7	-0.1	-0.3
COc1cc(/C=C/C(=O)NC(C)(C)C)ccc1OCc1ccccc1	17.9	.	31.6	-13.2	-1.2	-0.3
O=c1c2c3c(sc2nc(NCCOCCO)n1Cc1ccco1)CCCCC3	-10.4	-0.5	29.1	.	1.2	0.3
COC(=O)c1[nH]c2cc(C)ccc2c1NC(=O)CN1CCCc2ccccc21	7.5	-7.0	25.8	59.4*	20.4	0.9
COc1ccc2[nH]c3c(c2c1)CCN1C(=O)C(CC(=O)NCCCn2ccnc2)C[C@H](C(=O)N2CCOCC2)[C@@]31C (some centres undefined)	.	.	10.9	.	1.1	0.9
O=C(CSc1ccc(-c2cccc([N+](=O)[O-])c2)nn1)N1CCCCC1	.	.	-18.6	-4.1	1.1	-0.8
Cc1cccc(CSc2nc(N)c(C#N)c(-c3cccs3)c2C#N)c1	4.7	13.1	30.3	68.2*	2.9	-1.9
Fc1cccc(Cc2noc(CN3CCCN(C4Cc5ccccc5C4)CC3)n2)c1	33.8	-3.1	2.8	56.5*	-6.1	5.3
O=C(O)Cc1ccc(S(=O)(=O)Nc2ccccc2C(=O)O)cc1	-7.8	-5.0	37.3	-17.9	-1.1	-1.8
c1cnc(N2CCN(c3cnccn3)CC2)nc1	-4.8	0.2	2.1	-12.7	2.8	-0.6
COCCCNC(=O)C[C@H]1C[C@H](C(=O)N2CCOCC2)[C@@]2(CCC3CCCC3)c3[nH]c4cc(CCC(=O)N(C)C)ccc4c3CCN2C1=O	.	.	-5.8	.	1.2	3.3
Cc1ccc(OCC(=O)N2CCN(c3nnc(-c4ccc(C)cc4)c4ccccc34)CC2)cc1	.	27.9	32.2	61.1*	-2.1	2.7
CCOc1ccc(-n2c(SCC(=O)Nc3ccccc3CC)nc3n[nH]c(C)c3c2=N)cc1	2.2	29.8	43.4	-37.9	7.8	-1.0
CNC(=O)c1ccsc1NC(=O)c1ccc(S(=O)(=O)N2CCCc3ccccc32)cc1	25.3	12.6	45.8	56.7*	0.1	4.5
Cc1nc(N2CCCCC2)c2c(C)c(C(=O)Nc3ccccc3C(F)(F)F)sc2n1	77.1*	-1.7	12.2	48.8	-1.1	-0.3
Cc1cc(OCCCn2ccnc2)cc(C)c1Cl	8.6	-7.7	-18.0	59.5*	-4.2	-0.5
O=C(Nc1nc2c(s1)CCCC2)c1ccc(S(=O)(=O)N2CCCc3ccccc32)cc1	4.5	43.8	49.1	60.3*	-1.8	-0.5
CSc1ccc(CN(C)CCc2ccccn2)cc1	1.2	.	6.7	59.3*	-4.9	-1.4
Clc1cccc(-c2nc(NCCCN3CCOCC3)c3ccccc3n2)c1	91.4*	-1.8	8.9	8.1	-1.6	0.3
COc1ccc(/C=C2\SC(=S)N(CCC(=O)N3CCOCC3)C2=O)cc1	13.7	-9.5	48.6	-2.2	-2.9	4.3
CCC(CC)COC(=O)C(C#N)c1nc2ccccc2nc1N1CCN(CC)CC1 (centres undefined)	-1.9	8.2	44.2	55.0*	3.9	3.4
O=C(Nc1ccc(Cl)c(Cl)c1)O/N=C/c1ccncc1	75.3*	17.2	11.4	-1.6	1.9	2.1
Cc1ccc(C)c(N(CC(=O)N/N=C/c2ccc(-c3ccc([N+](=O)[O-])cc3)o2)S(=O)(=O)c2ccccc2)c1	-2.5	5.6	23.3	72.4*	-1.3	-1.5
Cc1cccc(C)c1OCCNC(=O)C(=O)NCc1ccco1	50.4	5.9	44.5	-21.5	1.7	-2.3
